Screening results from PubChem.
Arbovirus inh: blocks arbovirus infection; arbovirus infection cell-based antiviral screen; inhibition, % at 10 µM; 0.37% of 200,000 active; in the data active = inhibition above about 30%
Hck-Nef inh: inhibitors of human Hck kinase activated by Nef. Recombinant Hck-YEEI plus Nef, Z-Lyte FRET kinase assay. inhibition, % at 20 µM. 0.68% of 220,000 active;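 active = Hck-Nef kinase inhibition above about 50%, limit read from the data; inactive = inhibition below that limit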
WT yeast gro inh: growth inhibition of WT yeast, mitochondrial fusion screen. mitochondrial fusion phenotypic screen, WT strain. 2.1% of 190,000 active. inhibition, % at 10 µM; in the data active = inhibition above about 58%; tested in S. cerevisiae
NCF1 inh: p47phox (human) inhibition | P14598 | p47phox/p22phox peptide binding, fluorescence polarization, 2 h | inhibition, % at 24.7 µM | 0.53% of 220,000 active | AID 1274;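 active = inhibition above about 30%, limit read from the data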
Target sequence (P14598 whole entry, looked up): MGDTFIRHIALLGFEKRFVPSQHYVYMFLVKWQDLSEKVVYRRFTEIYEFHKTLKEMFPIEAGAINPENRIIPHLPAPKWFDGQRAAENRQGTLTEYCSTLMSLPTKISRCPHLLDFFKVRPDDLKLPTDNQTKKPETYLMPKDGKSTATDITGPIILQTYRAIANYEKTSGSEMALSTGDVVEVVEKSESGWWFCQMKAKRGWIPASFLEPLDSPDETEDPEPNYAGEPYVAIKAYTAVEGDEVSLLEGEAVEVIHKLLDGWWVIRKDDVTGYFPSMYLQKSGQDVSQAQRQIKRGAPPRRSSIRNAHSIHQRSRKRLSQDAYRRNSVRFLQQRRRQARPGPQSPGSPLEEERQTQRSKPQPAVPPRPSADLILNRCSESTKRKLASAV
Biofilm kill mix: mixtures killing C. albicans biofilm. C. albicans biofilm persisters + clotrimazole, fluorescence viability; primary screen in compound mixtures of four per well. 0.02% of 120,000 active. inhibition, % at 7.6 µM;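 active = inhibition above 30.3% in the primary screen of four-compound pools, then above 30% when the compound was retested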;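 also: compounds exposed to preformed 24 h biofilms for 48 h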
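Probe or stimulus – Clotrimazole 50 µg/mL co-treatment · System – C. albicans biofilms · Schedule – 24 h biofilm formation, then 48 h compound exposure, 37 °C · Evaluation – percent inhibition of biofilm viability · Technique – 2-h Alamar Blue fluorescence, 535/590 nm excitation/emission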
RAM network inh: blocks the yeast RAM network | S. cerevisiae dse1pr::URA3 reporter, 5-FOA growth OD615, 2 d; analog-sensitive cbk1-as2 kinase mutant strain | inhibition, % at 50 µM | 1.8% of 190,000 active;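 active = inhibition above a set limit, 3 SD over mean compound inhibition, cut at about 8.4% in these data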;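 also: inhibition rescues growth on 5-FOA so higher OD means more RAM inhibition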
Each line names hits and unclear results; the compound was inactive in the other large screens. Rows were chosen to be rich in hits. Some 4.6% of all compounds tested hit in one or more screens of this group.

O=C(Nc1ccccc1C(=O)O)c1ccc(NC(=O)c2ccc(Br)o2)cc1	Arbovirus inh 46, NCF1 inh 90 (no result: Biofilm kill mix)
CN1CCN(c2nc(-c3ccccc3)nc(-c3ccccc3)c2C#N)CC1	WT yeast gro inh 73
COc1cc(NC(=O)COC(=O)c2ccc(C)c(S(=O)(=O)N3CCCCC3)c2)c(C)cc1[N+](=O)[O-]	none
COc1cccc(CN(C)c2nc(-c3cccs3)nc3ccccc23)c1	WT yeast gro inh 66
Cc1ccc(-c2nn(C)c(=O)c3ccccc23)cc1S(=O)(=O)NCCN1CCOCC1	none (no result: Biofilm kill mix)
O=C(CSc1ncnc2c1oc1ccccc12)Nc1ccc2c(c1)OCCO2	none
COc1ccc(C2C(C(=O)NCc3cccnc3)c3ccccc3C(=O)N2C)cc1OC (centres undefined)	none (no result: Biofilm kill mix)
CC(=O)N=c1c(C#N)cc2c(=O)n3ccccc3nc2n1CCCOC(C)C	Hck-Nef inh 56 (not shown: Arbovirus inh, WT yeast gro inh, RAM network inh)
CCn1c(C2CCN(S(=O)(=O)c3ccc(OC)cc3)CC2)n[nH]c1=S	none
CC(C)c1cc(=O)oc2c3c4c(cc12)CCCN4CCC3	Hck-Nef inh 52 (not shown: Biofilm kill mix)
C/C(=N/OC(=O)C1CC1)c1cc(-c2ccc(Cl)cc2)no1	none
COc1ccc(CCNC(=O)C(=O)N2CCCC2)cc1OC	none
COc1cc(NC(=O)COC(=O)c2ccc(S(=O)(=O)N3CC(C)CC(C)C3)cc2)c(C)cc1[N+](=O)[O-] (centres undefined)	NCF1 inh 39.5
CNC(=S)/N=C/NOCc1ccc(Cl)cc1Cl	WT yeast gro inh 62
O=C(Nc1ccc(Br)c2cccnc12)c1ccc(Cn2cc(Cl)cn2)o1	RAM network inh 11
COc1ccc(S(=O)(=O)c2ccc(OC)cc2)cc1	none (no result: Biofilm kill mix)
Cc1cccn2c(=O)c(C=NCc3ccco3)c(Nc3ccc(SC(F)F)cc3)nc12	WT yeast gro inh 83 (no result: Biofilm kill mix)
CCOC(=O)c1cc2c(=O)n3ccccc3nc2n(C(C)C)c1=NC(=O)c1ccco1	Hck-Nef inh 106
Cc1ccccc1Cn1c(Cc2ccccc2)nc2ccccc21	WT yeast gro inh 77 (no result: Biofilm kill mix)
Cc1nnc(SCC(=O)c2cc(C)n(-c3ccc4c(c3)OCO4)c2C)s1	none (no result: Biofilm kill mix)
COc1ccc(CCN2C(=O)CS/C2=N\NC(=O)c2cccs2)cc1OC	none
O=C1c2ccccc2CC1(Cc1ccccc1)Cc1ccccc1	WT yeast gro inh 73.0
CCO/C(C)=N/n1c2nc3ccccc3nc2c2c(=O)n(Cc3ccccc3Cl)c(C)nc21	RAM network inh 8.6 (no result: Biofilm kill mix)
Nc1nnnn1CC(=O)N/N=C/c1cc([N+](=O)[O-])ccc1Cl	none
O=C(OCc1cn(-c2ccc(Cl)c(Cl)c2)nn1)c1ccccc1	none (no result: Biofilm kill mix)
O=C(ONc1ccc(N=NC(=O)c2ccccc2O)cc1)c1ccccc1	NCF1 inh 31.2 (no result: Biofilm kill mix)
CCOc1ccc(-n2ccnc2SCC(=O)NCc2ccc3c(c2)OCO3)cc1	none (no result: Biofilm kill mix)
CC(C)N(Cc1nc(-c2ccccc2)no1)C(=O)c1ccc([N+](=O)[O-])cc1	none
Cc1nc(SCC(=O)O)c2oc3ccccc3c2n1	none (no result: Biofilm kill mix)
O=C(NCc1ccco1)c1cnn2c(C(F)F)cc(-c3ccccc3)nc12	none (no result: Biofilm kill mix)
O=C(Nc1sc2c(c1C(=O)O)CCC2)c1ccc(F)cc1	Arbovirus inh 42
CC(C)(C)c1nnc(NC(=S)Nc2ccccc2)s1	none
CCOc1ccc(C2=C(C=Nc3c(C)n(C)n(-c4ccccc4)c3=O)C(c3ccc(F)cc3)c3ccccc3O2)cc1 (centres undefined)	RAM network inh 8.5 (no result: Biofilm kill mix)
COc1ccc(C)cc1S(=O)(=O)N(CC(=O)N1CCCC1)c1ccccc1	none (no result: Biofilm kill mix)
O=C(N[C@@H](Cc1ccc(O)cc1)C(=O)O)c1ccc(C(F)(F)F)cc1	none
NC(=O)c1cccn1-c1ncc(C(F)(F)F)cc1Cl	none
CS(=O)(=O)c1nc2ccccc2n1Cc1ccccc1	WT yeast gro inh 94 (no result: Biofilm kill mix)
COc1ccc(Br)cc1CN(C)CC(=O)Nc1c(Cl)cccc1Cl	Arbovirus inh 30
O/N=C/c1cc(Cl)ccc1OCc1cccc2ccccc12	WT yeast gro inh 97 (no result: Biofilm kill mix)
NC(=O)c1ccsc1NC(=O)CSc1nc2ccccc2c(=O)n1CCCO	RAM network inh 8.9 (no result: Biofilm kill mix)
O=C(Nc1nnc(-c2ccccc2F)s1)c1cccnc1	NCF1 inh 73
Cc1cc([N+](=O)[O-])c(C)cc1-c1ccc(/C=N/NC(=O)Cn2nnnc2N)o1	Hck-Nef inh 53.2
CCOC(=O)CNS(=O)(=O)c1cc(-c2nn(C)c(=O)c3ccccc23)ccc1C	WT yeast gro inh 70 (no result: Biofilm kill mix)
Cc1ccccc1OCC(=O)OC(C(=O)c1ccccc1)c1ccccc1 (centres undefined)	RAM network inh 10
O=C(Nc1ccc(N2CCCCCC2)cc1)c1ccccc1Cl	none
COc1ccc(NC(=O)COC(=O)Cc2c(F)cccc2Cl)cc1	none
COC(=O)c1ccc(CSc2nc(C)nc3sc(C)c(C)c23)o1	none (no result: Biofilm kill mix)
O=C(CSc1oc(-c2cccs2)nc1S(=O)(=O)c1ccc(F)cc1)NCC1CCCO1 (centres undefined)	RAM network inh 9.1 (no result: Biofilm kill mix)
CC1CCCC(C)N1C(=O)Cn1c(SCC(=O)NCc2ccc3c(c2)OCO3)nc2ccccc21 (centres undefined)	RAM network inh 8.9 (no result: Biofilm kill mix)
Cc1ccc([N+](=O)[O-])cc1NC(=O)CN1CCC(C)CC1	NCF1 inh 71.7 (no result: Biofilm kill mix)
O=C(Nc1nc(-c2ccccc2)c(C(=O)c2ccccc2)s1)c1ccc(S(=O)(=O)N2CCCC2)cc1	none
CCc1nnc(NC(=O)CSc2nnc(-c3ccccc3O)n2-c2ccc(C)cc2C)s1	RAM network inh 8.5 (no result: Biofilm kill mix)
CCCCN1C2=C(C(=O)CCC2)C(c2ccc(Cl)c(Cl)c2)C2=C1c1ccccc1C2=O (centres undefined)	WT yeast gro inh 67 (no result: Biofilm kill mix)
COc1ccc(N=Cc2sc(O)c3ccccc23)cc1	none (no result: Biofilm kill mix)
C=CCn1c(=N)c(C(=O)OCC)cc2c(=O)n3cccc(C)c3nc21	Hck-Nef inh 172 (no result: Arbovirus inh, WT yeast gro inh, NCF1 inh, Biofilm kill mix, RAM network inh)
O=C1CS/C(=N\C(=O)N2c3ccccc3Sc3ccccc32)N1	none (no result: Biofilm kill mix)
COc1ccc(CCC(=O)NCc2cn3ccccc3n2)cc1	none (no result: Arbovirus inh, WT yeast gro inh, RAM network inh)
CNS(=O)(=O)c1cc(N(C)S(=O)(=O)c2ccc(C)cc2)c(C)cc1C	RAM network inh 10.1
O=C(COc1cccc(NC(=O)c2cccc([N+](=O)[O-])c2)c1)c1ccc(Br)cc1	none (no result: Biofilm kill mix)
Cc1nnsc1C(=O)NNC(=O)Nc1ccccc1	none
O=C(CC(Nc1cccc(Cl)c1Cl)C(=O)OCC(=O)c1cccs1)c1ccccc1 (centres undefined)	RAM network inh 9.0
Cc1cc(C)cc(C(=O)Nc2ccc(N3CCCC3)cc2)c1	none
CCCC12C(=O)C(C)(C(c3ccccc3)=C1c1ccccc1)C1C(=O)N(c3ccc(C)cc3)C(=O)C12 (centres undefined)	none
O=C(/C=C/c1cccc([N+](=O)[O-])c1)N1CCN(c2ccccc2F)CC1	none
Cc1nc2c(ccc3c([N+](=O)[O-])cccc32)c(C)c1C	none
